NR3A LBD binder = modulators (binders) of human NR3A ligand-binding domain. NR3A LBD differential scanning fluorimetry, Tm shift; 0% = protein alone, 100% = glycine-bound protein. Tm shift relative to glycine control, % at 25 µM. 340,000 compounds, 2.5% hits;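 active = melting temperature shift of at least 10% of the positive control shift, at one fixed dose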
GC-A act = GC-A (human) enzyme activation. HEK293 GC-A cells, cGMP TR-FRET, EC30 ANP; 0% at EC30 ANP, 100% saturating ANP. activation, % at 10 µM. 370,000 compounds, 0.14% hits; in the data active = activation above about 40%
JMJD2C inh = blocks human GASC-1 demethylase activity; Q9H3R0; GST-JMJD2C(1-420) H3K9me3 demethylation, DELFIA europium; inhibition, % at 2.35 µM; 330,000 compounds, 0.069% hits; AID 2099;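 active = more than half of a compound's replicate wells show inhibition beyond 50%, single wells judged on their own value; inconclusive = some, but no more than half, of replicates pass 50% inhibition; inactive = no replicate passes 50% inhibition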;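 note: signal counts dimethyl H3K9 product captured on neutravidin plate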
Hep lipid drop = hepatic lipid droplet formation modulation | 240,000 compounds, 0.4% hits | AML12 mouse hepatocytes, oleate lipid droplets, BODIPY imaging | inhibition, % at 6.5 µM;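 active = lipid droplet intensity inhibited by at least 50%, with more than 500 cells counted; inconclusive = wells with under 300 cells, treated as cytotoxic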
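Assay system: AML12 mouse liver cells | Compound: 6.5 µM single-point dosing | Schedule: Overnight exposure | Technique: Fluorescence imaging, 20x objective, two fields per well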
NPR2 activator = GC-B (human) receptor activation; P20594; HEK293-GC-B cells, CNP EC30, cGMP TR-FRET; 0% at EC30 CNP, 100% saturating CNP; activation, % at 10 µM; 370,000 compounds, 0.11% hits; AID 1920062;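 active = activation at 10 µM reaching about 35% in either raw or pattern-adjusted values, limit read from the data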
Target sequence (P20594 whole entry, looked up): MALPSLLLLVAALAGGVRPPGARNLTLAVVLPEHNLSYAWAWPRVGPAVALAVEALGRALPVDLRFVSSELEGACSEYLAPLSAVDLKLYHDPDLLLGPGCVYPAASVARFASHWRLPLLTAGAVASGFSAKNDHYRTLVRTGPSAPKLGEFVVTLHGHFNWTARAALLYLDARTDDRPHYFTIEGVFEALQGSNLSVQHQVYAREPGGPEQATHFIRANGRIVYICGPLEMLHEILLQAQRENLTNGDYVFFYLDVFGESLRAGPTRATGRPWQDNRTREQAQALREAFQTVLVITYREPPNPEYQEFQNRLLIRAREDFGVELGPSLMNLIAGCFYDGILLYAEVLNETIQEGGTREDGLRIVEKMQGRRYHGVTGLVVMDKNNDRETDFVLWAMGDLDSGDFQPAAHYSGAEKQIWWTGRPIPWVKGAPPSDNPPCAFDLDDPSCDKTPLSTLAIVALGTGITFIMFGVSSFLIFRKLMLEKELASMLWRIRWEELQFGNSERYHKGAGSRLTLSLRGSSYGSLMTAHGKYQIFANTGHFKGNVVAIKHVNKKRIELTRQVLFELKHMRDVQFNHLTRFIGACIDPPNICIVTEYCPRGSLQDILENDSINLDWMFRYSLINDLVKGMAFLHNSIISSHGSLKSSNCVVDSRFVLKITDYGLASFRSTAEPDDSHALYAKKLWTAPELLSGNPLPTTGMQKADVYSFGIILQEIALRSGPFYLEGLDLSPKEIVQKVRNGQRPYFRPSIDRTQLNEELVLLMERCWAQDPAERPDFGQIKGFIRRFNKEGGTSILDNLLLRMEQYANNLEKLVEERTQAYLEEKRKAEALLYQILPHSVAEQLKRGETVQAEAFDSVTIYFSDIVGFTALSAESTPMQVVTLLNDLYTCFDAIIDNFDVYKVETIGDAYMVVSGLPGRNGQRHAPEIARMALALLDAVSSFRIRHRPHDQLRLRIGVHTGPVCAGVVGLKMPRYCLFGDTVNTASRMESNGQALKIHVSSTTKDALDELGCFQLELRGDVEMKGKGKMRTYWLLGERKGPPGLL
aDG glyco act = alpha-DG glycosylation activation; Pro5-aDG cells, alpha-DG glycosylation AlphaScreen (IIH6); 0% Pro5, 100% B10-LARGE cell signal; activation, % at 10 µM; 360,000 compounds, 0.22% hits;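 active = activation of at least 8% versus controls, or a plate z-score of at least 8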;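 note: Pro5 are CHO cells carrying HIG-tagged alpha-DG that lacks glycosylation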
Of the large screens only hits and unclear results are named; the others gave an inactive call. Hits are enriched below; roughly 3% of the tested compounds scored in any of these assays.

CN(C)c1nc(N/N=C/c2ccccc2O)nc(Nc2ccc(F)cc2)n1	NR3A LBD binder 37.6
COCCn1c(SCc2cccc([N+](=O)[O-])c2)nc2ccccc2c1=O	none
O=C(NC(=S)Nc1ccccc1Br)C1CCCC1	none
COc1ccc(/C=N/NC(=O)c2ccc(COCC(F)(F)C(F)F)cc2)cc1	NR3A LBD binder 12
COc1ccc(Cl)cc1NC(=O)CSc1nnc(C)c(=O)n1N	NR3A LBD binder 12.6
O=C(COc1ccccc1)Nc1cc(S(=O)(=O)N2CCOCC2)ccc1N1CCCC1	none (no result: Hep lipid drop)
CC1=CC(=O)C(C(C)C)=C/C1=N\OS(=O)(=O)c1ccccc1	none (no result: NR3A LBD binder, JMJD2C inh, Hep lipid drop, aDG glyco act)
Clc1ccc(Nc2ccc(Cl)nn2)cc1	NR3A LBD binder 24
Cc1ccc(S(=O)(=O)N(C)CC(=O)OCC(=O)N2CCCC2=O)cc1	none
COc1ccc(C(=O)NCc2nnc(SCC(=O)NCc3ccc(F)cc3)o2)cc1	NR3A LBD binder 11.2
Cc1cc(C)n2nc(C(=O)NCc3ccccc3)nc2n1	NR3A LBD binder 24
Cc1noc(NS(=O)(=O)c2ccc(NC(=O)Nc3ccc(Cl)c(Cl)c3)cc2)c1C	NR3A LBD binder 36
COc1ccc(NS(=O)(=O)c2cc(NC(=O)c3ccc(F)cc3)ccc2OC)cc1	none
CCCC1S/C(=N/N=C/c2ccc(OC)cc2)N(Cc2ccc(OC)cc2)C1=O (stereo not drawn)	none (no result: Hep lipid drop)
CCC(=O)Nc1cccc(NC(=S)NC(=O)c2ccccc2Cl)c1	NR3A LBD binder 17 (no result: Hep lipid drop)
O=C1N=c2ccccc2=C1c1sc(Nc2ccc(O)cc2)nc1O	NR3A LBD binder 13.2 (no result: JMJD2C inh)
O=Cc1ccc([B-](F)(F)F)o1	none (no result: NR3A LBD binder, JMJD2C inh, Hep lipid drop, aDG glyco act)
CCN(CC(=O)NCC1CCCO1)S(=O)(=O)c1ccc(Cl)cc1 (stereo not drawn)	JMJD2C inh 50
CC(/C=N/NC(=O)c1cccs1)=C\c1ccccc1	none
COc1ccccc1NC(=O)Cc1csc(NC(=O)c2ccccc2)n1	none
COc1ccc(NC(=S)N(CCC(C)C)C2CCN(C(C)C)CC2)cc1Cl	NR3A LBD binder 19
CCCCCCn1c(=O)c(-c2ccccc2)c(O)c2ccccc21	NR3A LBD binder 12.2
O=C(CSc1nnc(COc2ccc(Br)cc2)o1)NC1CCCCC1	none
O=C(CC1C(=O)NCCN1C(=O)Nc1ccc(C(F)(F)F)cc1)Nc1ccc(F)cc1 (stereo not drawn)	NR3A LBD binder 14
O=C(c1ccc2c3c(cccc13)CC2)C1CCCN(Cc2ccncc2)C1 (stereo not drawn)	none
O=C(N/N=C/C(Cl)=C\c1ccccc1)c1cccs1	NR3A LBD binder 13
COc1ccc(C2(c3ccc(OC)cc3)NC(=O)N(CC(=O)Nc3ccc(C(=O)N(C)C)cc3)C2=O)cc1	none
O=[N+]([O-])c1ccc(/C=C/C2=NN(c3ccccc3)C(c3ccco3)C2)o1 (stereo not drawn)	NR3A LBD binder 199, Hep lipid drop 54
COC(=O)NNC(=O)COc1ccc2ccccc2c1Br	none
Cc1cccc(NC(=S)N/N=C/c2c[nH]c3ccccc23)c1	NR3A LBD binder 33
CCc1cccc2c(C(=O)COC(=O)c3ccc([N+](=O)[O-])s3)c[nH]c12	NR3A LBD binder 10
Cc1nc2ccc(C(=O)N/N=C/c3cc([N+](=O)[O-])ccc3O)cc2[nH]1	JMJD2C inh 58
O=C(O)c1ccc(NC(=O)c2cccc(S(=O)(=O)Nc3ccc(C(=O)O)cc3)c2)cc1	none
Cc1ccccc1NC(=O)CN(C)S(=O)(=O)c1ccc2c(c1)n(C)c(=O)c(=O)n2C	none
O=C(O)CN1C(=O)C=CC1=O	none (no result: NR3A LBD binder, JMJD2C inh, Hep lipid drop)
CCCCCCn1c(=O)c(Cc2ccccc2)c(O)c2ccccc21	none
C/C(=N\Nc1cc(C)nc(-c2ccccc2)n1)c1cccc([N+](=O)[O-])c1	NR3A LBD binder 17
O=C(N/N=C/c1c[nH]c2ccccc12)c1cccc([N+](=O)[O-])c1	NR3A LBD binder 25
COc1ccc(-c2c(C#Cc3ccsc3)c3cc(-c4ccc5[nH]ccc5c4)ccc3n2C)cc1	NR3A LBD binder 10.8 (no result: Hep lipid drop)
Cc1ccc(NC(=S)Nc2nc(CC(=O)Nc3ccccc3)cs2)cc1	NR3A LBD binder 17.3 (no result: Hep lipid drop)
COc1ccc(C2=Nc3ccccc3N(C(=O)c3cccnc3)C2C(=O)NC2CCCC2)cc1 (stereo not drawn)	none (no result: NR3A LBD binder, JMJD2C inh, Hep lipid drop)
CCOc1ccccc1N1CCN(C(=O)c2ccc(OCC(=O)N3CCOCC3)c(OC)c2)CC1	none
O=C(N/N=C/c1c[nH]c2ccccc12)c1ccn(Cc2ccc(Cl)cc2)n1	none (no result: Hep lipid drop)
Cc1cc(C)n(CCNC(=O)c2cc(COc3ccc4ncccc4c3)on2)n1	none
COc1ccccc1C(=O)NC1CCCCN(Cc2cccc(F)c2)C1=O (stereo not drawn)	none (no result: NR3A LBD binder, JMJD2C inh, Hep lipid drop, aDG glyco act)
Cc1cc2c(c(=O)o1)[C@@]1(C(=O)N(c3ccccc3)c3ccccc31)C1=C(CCCC1=O)O2	none (no result: NR3A LBD binder, JMJD2C inh, Hep lipid drop, aDG glyco act)
Clc1ccc(CSc2ncnc3c2ncn3C2CCCCO2)cc1 (stereo not drawn)	none (no result: JMJD2C inh, Hep lipid drop)
COc1cccc(/C=N/NC(=O)N/N=C/c2cccc(OC)c2O)c1O	NR3A LBD binder 35
COCCNc1nc2c(-c3cccc(C(F)(F)F)c3)nnn2c2ccccc12	NPR2 activator 42
Cc1ccc(Nc2nc(N)c3ccccc3n2)cc1Cl	NR3A LBD binder 39
O=C(CCCN1C(=O)/C(=C/c2cccs2)SC1=S)Nc1cccnc1	none
COc1cc(NC(=O)c2ccno2)cc(C(=O)Nc2cccc(C(F)(F)F)c2)c1	none
O=[N+]([O-])c1ccc2ncnc(N3CCN(Cc4ccc5c(c4)OCO5)CC3)c2c1	none
Cn1c(=O)c2cc(S(=O)(=O)N3CCN(c4ccccc4Cl)CC3)ccc2n(C)c1=O	none (no result: NR3A LBD binder, JMJD2C inh, Hep lipid drop, aDG glyco act)
COc1ccc(NC(=O)c2[nH]c(C)c(C(C)=O)c2C)cc1S(=O)(=O)Nc1ccc(Br)cc1	NR3A LBD binder 11
CC(C)(C)OC(=O)N1CCC(NC(=O)c2[nH]cnc2C(=O)Nc2ccc(Cl)cc2)CC1	NR3A LBD binder 27 (no result: Hep lipid drop)
CC(=O)Nc1ccc(N(CC(O)Cn2c3ccccc3c3ccccc32)S(=O)(=O)c2ccc(C)cc2)cc1 (stereo not drawn)	NR3A LBD binder 22
c1ccc(CNc2nc(-c3ccccc3)nc3ccccc23)cc1	NR3A LBD binder 10
CC(=O)c1cc(-c2cnn(Cc3ccccc3)c2)c(=O)n2c1CCC2	none (no result: NR3A LBD binder, JMJD2C inh, Hep lipid drop, aDG glyco act)
O=C(COC(=O)c1ccco1)Nc1cccc(S(=O)(=O)N2CCOCC2)c1	none (no result: NR3A LBD binder, JMJD2C inh, Hep lipid drop)
COc1cccc2cc(-c3nnc(SCC(=O)Nc4cc(C(F)(F)F)ccc4Cl)n3N)oc12	NR3A LBD binder 11
O=C(COC(=O)Cc1ccc(S(=O)(=O)N2CCOCC2)s1)Nc1ccc(F)cc1F	none (no result: Hep lipid drop)
